# From ChEMBL document CHEMBL2390829, “N-alkylated 2,3,3-trimethylindolenines and 2-methylbenzothiazoles. Potential lead compounds in the fight against Saccharomyces cerevisiae infections” (Eur J Med Chem, 2013)
# Key:
# [1] = tested on: Schizosaccharomyces pombe; test: Antifungal activity against Schizosaccharomyces pombe after 24 hrs; format: functional
# Outline: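 S. pombe NJ2 h⁻ (ura4-D18 leu1-32 ade6-M210 his7-366) precultured 12 h at 30 °C, 200 rpm in yeast extract broth (YE). 3×10^4 cells were exposed in 96-well plates to 1:2 serial dilutions of compound (stocks in 20% v/v DMSO and medium), with DMSO and medium controls. Growth was read visually at 24 h, 30 °C. MIC was the well preceding first visible growth. Duplicate experiments.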
# Saccharomyces cerevisiae = test: Antifungal activity against Saccharomyces cerevisiae BY4741a after 24 hrs; format: functional
# Outline: (§1)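 C. albicans SC5314 or S. cerevisiae BY4741a (S288C derivative) grown 12 h at 30 °C, 200 rpm in YPD. 3×10^4 cells seeded per well of a 96-well plate with 1:2 serial dilutions of compound (stocks in 20% v/v DMSO and medium). DMSO and medium served as controls. Growth was scored visually after 24 h at 30 °C. MIC was taken as the well before first growth. Run twice.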
# [2] = Lipophilicity, log P of the compound; format: physicochemical; conditions: octanol/water
# Candida albicans = test: Antifungal activity against Candida albicans SC5314 after 24 hrs; format: functional; conditions: SC5314, 24 h; outline: as §1
MIC [1] [µg/mL],MIC (Saccharomyces cerevisiae) [µg/mL],logP [2],MIC (Candida albicans) [µg/mL],logP ([2]; read-out: logP),Structure (SMILES)
1000,1000,-4.33,1000,,CC1=[N+](CCCS(=O)(=O)[O-])c2ccccc2C1(C)C
500,500,,1000,-0.691,CC1=[N+](C)c2ccccc2C1(C)C.[I-]
500,500,,1000,-0.315,CC[N+]1=C(C)C(C)(C)c2ccccc21.[I-]
250,250,,1000,0.188,CCC[N+]1=C(C)C(C)(C)c2ccccc21.[I-]
250,250,,1000,0.747,CCCC[N+]1=C(C)C(C)(C)c2ccccc21.[I-]
125,250,,1000,1.25,CCCCC[N+]1=C(C)C(C)(C)c2ccccc21.[I-]
125,125,,1000,1.76,CCCCCC[N+]1=C(C)C(C)(C)c2ccccc21.[I-]
62.5,125,,1000,2.26,CCCCCCC[N+]1=C(C)C(C)(C)c2ccccc21.[I-]
62.5,62.5,,1000,2.77,CCCCCCCC[N+]1=C(C)C(C)(C)c2ccccc21.[I-]
31.3,31.3,,1000,3.27,CCCCCCCCC[N+]1=C(C)C(C)(C)c2ccccc21.[I-]
15.6,15.6,,500,3.78,CCCCCCCCCC[N+]1=C(C)C(C)(C)c2ccccc21.[I-]
1000,1000,,1000,0.904,CC1=[N+](Cc2ccccc2)c2ccccc2C1(C)C.[Br-]
1000,1000,-4.114,1000,,CC1=[N+](CCCCS(=O)(=O)[O-])c2ccccc2C1(C)C
250,1000,,500,3.29,CC1=Nc2ccccc2C1(C)C
500,500,,1000,-1.08,Cc1sc2ccccc2[n+]1C.[I-]
250,500,,1000,-0.701,CC[n+]1c(C)sc2ccccc21.[I-]
250,250,,1000,-0.199,CCC[n+]1c(C)sc2ccccc21.[I-]
250,250,,1000,0.36,CCCC[n+]1c(C)sc2ccccc21.[Br-]
250,62.5,,1000,1.25,CCCCC[n+]1c(C)sc2ccccc21.[Br-]
250,62.5,,1000,1.37,CCCCCC[n+]1c(C)sc2ccccc21.[Br-]
125,31.3,,1000,1.88,CCCCCCC[n+]1c(C)sc2ccccc21.[Br-]
62.5,15.6,,1000,2.38,CCCCCCCC[n+]1c(C)sc2ccccc21.[Br-]
31.3,7.8,,500,2.89,CCCCCCCCC[n+]1c(C)sc2ccccc21.[Br-]
7.8,3.9,,250,3.39,CCCCCCCCCC[n+]1c(C)sc2ccccc21.[Br-]
1000,1000,,1000,0.517,Cc1sc2ccccc2[n+]1Cc1ccccc1.[Br-]
1000,1000,-4.576,1000,,Cc1sc2ccccc2[n+]1CCCS(=O)(=O)[O-]
1000,1000,-4.411,1000,,Cc1sc2ccccc2[n+]1CCCCS(=O)(=O)[O-]
250,1000,,1000,2.08,Cc1nc2ccccc2s1
0.49,0.49,,0.49,,C[C@@H]1[C@H](O)[C@@H](C)/C=C/C=C/C=C/C=C/C=C/C=C/C=C/[C@H](O[C@@H]2O[C@H](C)[C@@H](O)[C@H](N)[C@@H]2O)C[C@@H]2O[C@](O)(C[C@@H](O)C[C@@H](O)[C@H](O)CC[C@@H](O)C[C@@H](O)CC(=O)O[C@H]1C)C[C@H](O)[C@H]2C(=O)O [AMPHOTERICIN B]
31.2,1000,,1000,,c1ccc2[nH]c(-c3cscn3)nc2c1 [THIABENDAZOLE]
